Measurements pooled from the literature.
Read-out: metabolic stability
Host: human

CCN(CC)CCNC(=O)c1c(C)[nH]c(/C=C2\C(=O)Nc3ccc(F)cc32)c1C
half-life (liver microsomes; 1 µM; pH 7.4): 27.5 min

O=c1c2ccc(Oc3ccccc3OC(F)(F)F)cc2[nH]c2cc(Cl)cc(F)c12
half-life (liver microsomes; 1 µM; pH 7.4): > 60 min

Cc1[nH]c(C)c(S(=O)(=O)Nc2ccc(C(F)(F)F)c(Cl)c2)c1C(=O)N(C)C
half-life (liver microsomes): 8.7 min

Cc1cc2c(C(=O)O)cccc2n1-c1nc2c(c(NCc3ccccc3)n1)CCCN2
half-life (liver microsomes; 1 µM; pH 7.4): > 120 min

O=C(N1CCCCC1)C12CC(c3ccccc3)(C1)C2
half-life (liver microsomes; 2 µM; pH 7.4): 70.2 min

O=c1c2c([nH]c3cccc(Oc4ccc(OC(F)(F)F)cc4)c13)CCCC2
half-life (liver microsomes; 1 µM; pH 7.4): 12.7 min

CCN(CC)CCNC(=O)c1c(C)[nH]c(/C=C2\C(=O)Nc3ccc(F)cc32)c1C
half-life (liver microsomes; 1 µM): 24.3 min

O=c1c2cc(Cl)ncc2[nH]c(=S)n1Cc1cccnc1
half-life (liver microsomes; 1 µM; pH 7.4): > 186 min

O=c1c2ccc(Oc3cccc(OC(F)(F)F)c3)cc2[nH]c2cc(Cl)cc(F)c12
half-life (liver microsomes; 1 µM; pH 7.4): > 60 min

Nc1nnc(-c2ccccc2O)cc1N1CCN(Cc2ccc(N3CCN(CCOc4cccc5c4C(=O)N(C4CCC(=O)NC4=O)C5=O)CC3)c(F)c2)CC1 (stereo not shown)
half-life (liver microsomes; 1 mM): 35 min

O=c1c2cc(Cl)c(CO)cc2[nH]c(=S)n1Cc1cccnc1
half-life (liver microsomes; 1 µM; pH 7.4): 57.1 min

COc1ccc(Cn2cc(CO[C@@H]3O[C@H]4[C@H](OC[C@H]4O)[C@H]3O)nn2)cc1
half-life (liver microsomes): 120 min

CC(C)C(=O)OCc1cc2[nH]c(=S)n(Cc3cccnc3)c(=O)c2cc1Cl
half-life (liver microsomes; 1 µM; pH 7.4): < 5 min

Cc1ccc(OCC(=O)N[C@@H](Cc2c[nH]c3ccccc23)C(=O)OC(C)C)cc1
half-life (liver microsomes; 20 mM): 352 min

OCc1ccc(-c2nn(Cc3ccccc3)c3ccccc23)o1
half-life (hepatocytes): 6.6 min

C=CCn1c(=O)c2cnc(Nc3ccc(N4CCN(C)CC4)cc3)nc2n1-c1ccc2c(n1)[C@@](O)(CC)CC2
half-life (liver microsomes): 23 min

CCCCN(CCCC)CCCOc1ccc2c(=O)c3c([nH]c2c1)CCCC3
half-life (liver microsomes; 1 µM; pH 7.4): 15.1 min

Cc1ncsc1-c1ccc([C@H](CC(=O)N2CCN(c3ccc(C#Cc4ccc(C(=O)N5CCC(n6cc(-c7ccc8c(c7)CCN8C(=O)Cc7cccc(OC(F)(F)F)c7)c7c(N)ncnc76)CC5)cc4)cn3)CC2)NC(=O)[C@@H]2C[C@@H](O)CN2C(=O)[C@@H](NC(=O)C2(F)CC2)C(C)(C)C)cc1
half-life (hepatocytes; 1 µM): > 120 min

O=c1c2c([nH]c3cc(OC(F)(F)F)ccc13)CCCC2
half-life (liver microsomes; 1 µM; pH 7.4): 8.01 min

O=c1c2cc(Cl)ccc2[nH]c(=S)n1Cc1ccc(-c2nnn[nH]2)nc1
half-life (liver microsomes; 1 µM; pH 7.4): > 186 min

CCOc1ccc(Nc2c3c(nc4ccccc24)CCC3)cc1
half-life (liver microsomes; 0.5 µM): 47 min

O=c1c2c([nH]c3cc(Nc4ccc(OC(F)(F)F)cc4)ccc13)CCCC2
half-life (liver microsomes; 1 µM; pH 7.4): 20.7 min

NCc1ccc(-c2nn(Cc3ccccc3)c3ccccc23)o1
half-life (liver microsomes): 34 min

NC(=NCCC[C@@H](C(=O)NCc1ccccc1)n1cc(-c2ccc(-c3ccccc3)cc2)nn1)c1ccc([N+](=O)[O-])o1
half-life (liver microsomes): 29 min

CCCN(CCC)CCOc1ccc2c(=O)c3c([nH]c2c1)CCCC3
half-life (liver microsomes; 1 µM; pH 7.4): > 60 min

COc1cc(-c2cc(C(C)=O)n3ccccc23)c(OC)cc1Cn1ccnc1
half-life (liver microsomes; pH 7.4): > 120 min

O=C1CCC(N2Cc3cc(C4CCN(Cc5ccccc5)CC4)ccc3C2=O)C(=O)N1 (stereo not shown)
half-life (liver microsomes; 1 µM): > 60 min

O=c1c2ccccc2[nH]c2cc(Oc3ccc(OC(F)(F)F)cc3)ccc12
half-life (liver microsomes; 1 µM; pH 7.4): > 60 min
